Screening data from PubChem BioAssay.
This is one part of a sample in which hits are shown more often than they occur.
NOD2-RIPK2 inh: blocks binding of human NOD2 to RIPK2. AID 624267. hit rate 0.38% among 360,000. inhibition, % at 4.98 µM. CHO BLA complementation NOD2-RIPK2, CCF4 ratio. O43353; in the data active = inhibition above about 21%
CHOP UPR activ: apoptotic UPR (CHOP) activation; CHO-CHOP luciferase reporter, luminescence; percent of tunicamycin response over DMSO baseline; activation, % at 10 µM; hit rate 0.34% among 330,000; AID 449763;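 active = at 10 µM dose, activation of 40% or more, normalized to positive control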
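Dosing – one dose, 10 µM in 0.5% DMSO · System – CHO-CHOP cells, stable luciferase reporter of PERK-eIF2a-CHOP signalling · Input – 500 cells/well · Control set – tunicamycin 10 µg/mL final as positive, DMSO-only wells as negative · Timing – 6 h compound treatment, 37 °C · Measure – % activation vs tunicamycin · Technique – luminescence read with Steady-Glo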
CHOP inhibitor: inhibitors of CHOP induction in ER stress response. hit rate 3.8% among 220,000. inhibition, % at 10 µM. CHO-K1 CHOP-promoter luciferase, tunicamycin-induced, 15-18 h;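 active = compounds that reduced the stress-induced luciferase reporter signal by more than about 70% of percent inhibition, limit read from the data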
TLR9-MyD88 inh: inhibitors of human TLR9-MyD88 binding | Q9NR96+Q99836 | CHO BLA complementation TLR9-MyD88, CCF4 FRET ratio | inhibition, % at 4.98 µM | hit rate 0.21% among 340,000 | AID 504734;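 active = inhibition above the mean over all tested compounds plus 3 SD, cut at about 21% in these data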
TLR4 MyD88 comp: inhibitors of human TLR4-MyD88 binding | O00206+Q99836 | HeLa CL3-4 TLR4/MyD88 BLA complementation, FRET ratio | inhibition, % at 8.4 µM | hit rate 0.18% among 200,000 | AID 861; in the data active = inhibition above about 25%
Target sequence (O00206 whole entry, looked up): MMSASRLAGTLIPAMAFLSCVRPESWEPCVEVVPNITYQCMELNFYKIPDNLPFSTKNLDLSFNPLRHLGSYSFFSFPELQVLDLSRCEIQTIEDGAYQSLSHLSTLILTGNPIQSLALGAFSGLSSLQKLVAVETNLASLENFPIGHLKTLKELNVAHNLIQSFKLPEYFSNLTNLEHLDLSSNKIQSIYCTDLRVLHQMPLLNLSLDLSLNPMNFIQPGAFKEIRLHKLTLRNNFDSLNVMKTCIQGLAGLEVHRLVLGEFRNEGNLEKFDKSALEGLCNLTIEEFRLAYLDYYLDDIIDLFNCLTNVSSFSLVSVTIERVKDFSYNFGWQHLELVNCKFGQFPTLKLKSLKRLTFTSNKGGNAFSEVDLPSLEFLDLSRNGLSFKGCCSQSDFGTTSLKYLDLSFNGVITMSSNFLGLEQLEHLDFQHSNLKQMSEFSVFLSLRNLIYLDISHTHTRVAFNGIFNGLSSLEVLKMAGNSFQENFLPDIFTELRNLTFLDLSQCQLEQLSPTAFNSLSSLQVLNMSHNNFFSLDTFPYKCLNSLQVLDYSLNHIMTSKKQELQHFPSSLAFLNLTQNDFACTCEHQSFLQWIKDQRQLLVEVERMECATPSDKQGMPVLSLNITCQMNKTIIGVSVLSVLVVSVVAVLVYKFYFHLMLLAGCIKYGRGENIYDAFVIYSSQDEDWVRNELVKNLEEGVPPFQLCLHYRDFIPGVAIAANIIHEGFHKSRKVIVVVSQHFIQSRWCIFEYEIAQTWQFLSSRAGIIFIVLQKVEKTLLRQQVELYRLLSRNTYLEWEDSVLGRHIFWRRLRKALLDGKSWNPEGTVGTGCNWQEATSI
Target sequence (Q99836 whole entry, looked up): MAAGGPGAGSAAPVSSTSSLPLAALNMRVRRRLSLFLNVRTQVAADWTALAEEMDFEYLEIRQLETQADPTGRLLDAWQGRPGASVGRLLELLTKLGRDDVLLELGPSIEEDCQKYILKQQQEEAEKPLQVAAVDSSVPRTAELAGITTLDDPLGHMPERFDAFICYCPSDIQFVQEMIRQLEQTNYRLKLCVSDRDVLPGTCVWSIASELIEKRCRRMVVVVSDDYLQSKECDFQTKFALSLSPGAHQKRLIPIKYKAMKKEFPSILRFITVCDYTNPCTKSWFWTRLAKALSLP
UPR XBP1 act: adaptive UPR (XBP1) activation | CHO-XBP1 luciferase reporter, IRE1-XBP1 UPR activation, luminescence; percent of tunicamycin response, DMSO as zero | activation, % at 20 µM | hit rate 0.33% among 330,000 | AID 463104;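 active = versus positive control, 20 µM dose yields 30% or more activation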
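Material: CHO cell line with stable XBP1 luciferase reporter; buffer or medium: F12 medium containing 10% fetal bovine serum; compound: single point, 20 µM final compound, 1% DMSO; incubation: 6 h treatment, 37 °C; measured by: glow luminescence from Steady-Glo reagent; evaluation: activation, % of tunicamycin; control set: tunicamycin high, DMSO low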
Large screens that a line does not name were inactive.

Cc1cc(NC(=S)NC(=O)CC(C)C)ccc1Br	CHOP inhibitor 83
Cc1ccc(OCc2nc3ccccc3n2C(C(=O)Nc2c(C)cccc2C)C2CC2)cc1 (stereo not given)	none (no result: CHOP UPR activ, CHOP inhibitor, TLR9-MyD88 inh, TLR4 MyD88 comp, UPR XBP1 act)
O=c1c2c3nc4ccccc4nc3n(/N=C/c3ccco3)c2ncn1CCC1=CCCCC1	none (no result: CHOP inhibitor, TLR4 MyD88 comp)
Cc1ccccc1NC(=O)Cc1nc(COC(=O)c2nccnc2N)cs1	none (no result: CHOP UPR activ, CHOP inhibitor, TLR4 MyD88 comp, UPR XBP1 act)
COc1ccc(-c2csc(N(Cc3ccccc3)C(=O)COc3ccc(Cl)cc3)n2)cc1	CHOP inhibitor 91
CN(C)CCCN(C(=O)c1ccc(S(=O)(=O)N2CCCC2)cc1)c1nc2ccc(Br)cc2s1	none (no result: CHOP inhibitor, TLR4 MyD88 comp)
CCOc1ccc(-c2n[nH]c(C)c2-c2ccccc2OC)c(O)c1	CHOP inhibitor 87
O=C1OC(c2cccc3c(F)cccc23)c2ccccc21 (stereo not given)	none (no result: CHOP UPR activ, CHOP inhibitor, TLR4 MyD88 comp, UPR XBP1 act)
O=C(CC1NC(=O)NC1=O)Nc1ccc(Cl)cc1 (stereo not given)	CHOP inhibitor 74.6
O=C(Nc1ccc(Cl)cc1)Nc1ccc(Cl)c(Cl)c1	none (no result: NOD2-RIPK2 inh, CHOP inhibitor, TLR9-MyD88 inh, TLR4 MyD88 comp)
O=C(NCc1ccccn1)C(=O)Nc1nc(C23CC4CC(CC(C4)C2)C3)cs1	CHOP inhibitor 71
Cc1cc(C)cc(OCC(=O)N2N=C(c3cccnc3)CC2(O)C(F)(F)F)c1 (stereo not given)	none
COc1ccc(NS(=O)(=O)c2ccc3c(c2)Cc2ccccc2-3)cn1	CHOP inhibitor 95.0
O=C(Nc1nc2ccccc2s1)C1CC(=O)N(c2ccccc2)C1 (stereo not given)	none
Cc1cc(-c2csc(N)n2)c(C)n1CCc1ccccc1	CHOP inhibitor 81
CCOC(=O)n1c(=O)n(Cc2cccc(F)c2)c2ccccc21	none
CCCCCCCCN1C(=O)[C@H](CC(=O)NCc2cccc(C(F)(F)F)c2)C[C@@]2(C(=O)OCC)CCC=C12	none (no result: CHOP UPR activ, CHOP inhibitor, TLR9-MyD88 inh, TLR4 MyD88 comp, UPR XBP1 act)
COc1cccc(C2CC(=O)Nc3cc(C)c(C)cc32)c1 (stereo not given)	none (no result: CHOP UPR activ, CHOP inhibitor, TLR4 MyD88 comp, UPR XBP1 act)
COC(=O)c1cc(S(=O)(=O)Nc2cccc(-c3ccno3)c2)c[nH]1	none (no result: CHOP UPR activ, CHOP inhibitor, TLR4 MyD88 comp, UPR XBP1 act)
Cc1cc2oc(=O)cc(CN3CCC(C)CC3)c2cc1Cl	CHOP inhibitor 85
COc1nc(Nc2cccc(C)c2)nc(N2CCCCC2)n1	CHOP inhibitor 71.0
O=C(O)c1ccc(/C=C/c2ccc3cccc(O)c3n2)cc1	none
Cc1sc(NC(=O)c2ccco2)c(C(c2cccnc2)N2CCN(CCO)CC2)c1C (stereo not given)	none
CC(=O)Nc1ccc2oc(-c3cc(F)c(F)cc3Cl)nc2c1	CHOP inhibitor 82
O=C(Nc1ccc(S(=O)(=O)N2CCCCC2)cc1)c1ccc(CN2CCc3ccccc3C2)cc1	CHOP inhibitor 79.9
CCCC(=O)Nc1c(C(=O)OCC)[nH]c2ccccc12	none
CCCn1c(O)c(C=Nc2ccccc2)sc1=S	CHOP inhibitor 87
COc1cc(-c2nnc(COc3ccc(Cl)cc3C)o2)cc(OC)c1OC	CHOP inhibitor 71.6
CC(OC(=O)CCc1nc2ccccc2c(=O)[nH]1)C(=O)c1ccc(C(C)(C)C)cc1 (stereo not given)	CHOP inhibitor 92
COc1cc(C)nc(OCCNC(=O)COc2ccc(Cl)cc2C)n1	none
c1ccc2c(c1)oc1c(N3CCOCC3)ncnc12	none
O=C(NC(NC(=S)Nc1cccc(Cl)c1)C(Cl)(Cl)Cl)OCc1ccccc1 (stereo not given)	CHOP inhibitor 109
CC(C)(O)C#Cc1ccc([C@@H]2C[C@H]3CN(c4ccccc4)C(=O)[C@]34CCCN24)s1	CHOP inhibitor 95
N#Cc1ccc(-c2nc3ccc(Br)cc3c(=O)n2O)cc1	none (no result: CHOP inhibitor, TLR4 MyD88 comp)
Cn1cc(SCC(=O)Nc2nc3ccccc3s2)c2ccccc21	CHOP inhibitor 71.1
CCCCn1c(C)cc(C)c(S(=O)(=O)c2ccccc2C)c1=O	CHOP inhibitor 94.4
O=C1c2cccc(NCCCNCCO)c2C(=O)c2cccc(NCCCNCCO)c21	none (no result: CHOP UPR activ, CHOP inhibitor, TLR4 MyD88 comp, UPR XBP1 act)
COc1ccc(/C=N/NS(=O)(=O)c2ccccc2)cc1OC(=O)c1ccc(C)cc1	CHOP inhibitor 74
CCS/C(N)=N/N=C/c1cc(C)ccc1O	none
CCCCCn1c(N2CCN(c3cccc(Cl)c3)CC2)nc2c1c(=O)[nH]c(=O)n2C	CHOP inhibitor 87
O=C(NCc1ccncc1)[C@@H]1CCCN1C(=O)[C@H]1CCCN1C(=O)c1cccc2ccccc12	none (no result: CHOP UPR activ, CHOP inhibitor, TLR9-MyD88 inh, TLR4 MyD88 comp, UPR XBP1 act)
COCCN1C(=O)c2ccccc2C1c1nc2ccccc2[nH]1 (stereo not given)	none (no result: CHOP UPR activ, CHOP inhibitor, TLR9-MyD88 inh, TLR4 MyD88 comp, UPR XBP1 act)
Cc1cc(SCC(=O)OC/C(O)=C(\C#N)c2nc3ccccc3[nH]2)c(C)cc1Br	CHOP inhibitor 71
Cc1ccc(NC(=O)C(OC(=O)c2ccc(NC(N)=O)cc2)c2ccccc2)cc1Cl (stereo not given)	CHOP inhibitor 91
C/C(=N\NC(=O)c1n[nH]c2c1CCC2)c1cccs1	CHOP inhibitor 86 (no result: TLR4 MyD88 comp)
O=C(CN1CCN(S(=O)(=O)c2ccc(F)cc2)CC1)c1ccc(O)c(O)c1	none
CCn1c(SCC(=O)c2ccc3c(c2)Cc2ccccc2-3)nnc1-c1ccc(N)cc1	CHOP inhibitor 85
COC(=O)C1=C(N)Oc2cc(C)n(CC3CCCO3)c(=O)c2C1c1ccc(Cl)c(Cl)c1 (stereo not given)	CHOP inhibitor 85
O=[N+]([O-])c1ccccc1S(=O)c1ccccc1[N+](=O)[O-]	none (no result: CHOP UPR activ, CHOP inhibitor, TLR9-MyD88 inh, TLR4 MyD88 comp, UPR XBP1 act)
O=C(CCSc1ccccc1)NC(=O)COC(=O)C1CCCCC1	CHOP inhibitor 70
Cc1ccc(-n2nc(C)c3c(C)c(CCC(=O)NCc4ccccc4)c(C)nc32)cc1	CHOP inhibitor 70
COC(=O)[C@@]12C[C@@H](CC(=O)NCCc3ccccc3OC)C(=O)N(Cc3ccco3)C1=CCC(C)(C)C2	none (no result: CHOP UPR activ, CHOP inhibitor, TLR9-MyD88 inh, TLR4 MyD88 comp, UPR XBP1 act)
O=C(O)/C=C/C(=O)NCCc1ccccc1	none
COc1ccc(-c2nnc(SCC(=O)Nc3ccccc3)n2C)cc1	none
COc1cc(NC(=O)c2ccco2)ccc1NC(=O)C(C)C	CHOP inhibitor 80
Cc1cccc(/C=C2/SC(=O)N(Cc3ccccc3)C2=O)n1	CHOP inhibitor 93
N#Cc1ccc(NC(=O)Nc2ccc(Cl)cc2)cc1	CHOP inhibitor 78
CCOC(=O)c1cnc2c(cnn2CC)c1NN=C(C)C	none (no result: NOD2-RIPK2 inh, CHOP UPR activ, TLR9-MyD88 inh, TLR4 MyD88 comp, UPR XBP1 act)
CC(C)C1COC(c2cccn2Cc2ccccc2Cl)=N1 (stereo not given)	none
